Assay results as given in ChEMBL document CHEMBL1157620, “1-(Aryl)-6-[alkoxyalkyl]-3-azabicyclo[3.1.0]hexanes and 6-(aryl)-6-[alkoxyalkyl]-3-azabicyclo[3.1.0]hexanes: a new series of potent and selective triple reuptake inhibitors” (J Med Chem, 2010).
The source made the active and inactive calls. The rule behind the calls is not given here.

Tested on: Mus musculus
Assay: Increase in spontaneous locomotor activity in CD1 mouse at 10 mg/kg, po administered 120 mins before test measured for 30 mins
Type: functional, organism-based
Set-up: dose 10 mg/kg
Conditions: not given
In short: (§1)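 CD-1 mice dosed orally at 3, 10 or 30 mg/kg, 120 min before test. Total distance travelled recorded over 30 min in infrared activity boxes.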
For `CCOC[C@H]1[C@@H]2CNC[C@@]21c1ccc(Cl)c(Cl)c1`, the Activity was “Active”.

Tested on: Mus musculus
Assay: Increase in spontaneous locomotor activity in CD1 mouse at 30 mg/kg, po administered 120 mins before test measured for 30 mins
Type: functional, organism-based
Set-up: dose 30 mg/kg
Conditions: not given
In short: as §1
For `CCOC[C@H]1[C@@H]2CNC[C@@]21c1ccc(Cl)c(Cl)c1`, the Activity was “inactive”.

Tested on: Mus musculus
Assay: Antidepressant-like activity in CD1 mouse assessed as reduction in immobility time at 3 mg/kg, po administered 120 mins before test by forced swimming test
Type: functional, organism-based
Set-up: dose 3 mg/kg
Conditions: not given
In short: (§2)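 Naive male CD-1 mice, 25-30 g, dosed orally 120 min before the swim test. Immobility (floating upright, only small movements to keep the head above water) was scored over the last 4 min of a 6 min session by an observer blind to treatment, from video.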
In the case of `CCOC[C@H]1[C@@H]2CNC[C@@]21c1ccc(Cl)c(Cl)c1`, the Activity is reported as “Active”.

Species: Homo sapiens
Assay: Selectivity for human recombinant NET over human recombinant DAT
Conditions: not given
Compound `COC[C@H]1[C@@H]2CNC[C@@]21c1ccc(Cl)c(Cl)c1` (relative stereo) has a Selectivity ratio of 70.

Tested on: not listed separately
Assay: Volume of distribution in rat
Type: ADME, organism-based
Conditions: in vivo
Work on `FC(F)(F)COC[C@@H]1[C@H]2CNC[C@]21c1ccc(Cl)c(Cl)c1` (stereo in doubt) yielded a Vd of 3.2 L/kg.

Tested on: not listed separately
Assay: Ratio of drug level in brain to blood in rat
Type: ADME, tissue-based
Conditions: read-out: BBR
For `FC(F)(F)COC[C@@H]1[C@H]2CNC[C@]21c1ccc(Cl)c(Cl)c1` (stereo in doubt), the Kp was 18. Compound `FC(F)(F)COC[C@H]1[C@@H]2CNC[C@@]21c1ccc(Cl)c(Cl)c1` (stereo in doubt) has a Kp of 18.

Species: Homo sapiens
Assay: Selectivity for human recombinant SERT over human recombinant DAT
Conditions: not given
With `CCOC[C@H]1[C@@H]2CNC[C@@]21c1ccc(Cl)c(Cl)c1` the Selectivity ratio was 50. `COC[C@H]1[C@@H]2CNC[C@@]21c1ccc(Cl)c(Cl)c1` (relative stereo) showed a Selectivity ratio of 70.

Species: Rattus norvegicus
Assay: (§3) Half life in rat
Type: ADME, organism-based
Conditions: in vivo
For `FC(F)(F)COC[C@H]1[C@@H]2CNC[C@@]21c1ccc(Cl)c(Cl)c1` (stereo in doubt), the t1/2 was 1.4 h.

Tested on: not listed separately
Assay: as §3
Type: ADME, organism-based
Conditions: in vivo
`FC(F)(F)COC[C@@H]1[C@H]2CNC[C@]21c1ccc(Cl)c(Cl)c1` (stereo in doubt) showed a half-life of 1.4 h.

Tested on: Rattus norvegicus
Assay: Enhancement of locomotor activity of CD rat at 1 mg/kg, ip
Type: functional, organism-based
Set-up: dose 1 mg/kg
Conditions: not given
In short: (§4)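 Male CD rats, 280-310 g, with microdialysis probe in left medial prefrontal cortex, freely moving, locomotion recorded at the same time. Dosed ip at 0.1, 0.3 or 1 mg/kg. Dialysate collected every 20 min after 2 h of perfusion, for 3 h post dose. NA, DA and 5-HT by HPLC with electrochemical detection; two-way repeated-measures ANOVA.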
With `CCOC[C@H]1[C@@H]2CNC[C@@]21c1ccc(Cl)c(Cl)c1` the Activity was “Active”.

Target: T1, Sodium-dependent noradrenaline transporter (Homo sapiens, UniProt P23975)
T1 sequence (P23975 whole entry): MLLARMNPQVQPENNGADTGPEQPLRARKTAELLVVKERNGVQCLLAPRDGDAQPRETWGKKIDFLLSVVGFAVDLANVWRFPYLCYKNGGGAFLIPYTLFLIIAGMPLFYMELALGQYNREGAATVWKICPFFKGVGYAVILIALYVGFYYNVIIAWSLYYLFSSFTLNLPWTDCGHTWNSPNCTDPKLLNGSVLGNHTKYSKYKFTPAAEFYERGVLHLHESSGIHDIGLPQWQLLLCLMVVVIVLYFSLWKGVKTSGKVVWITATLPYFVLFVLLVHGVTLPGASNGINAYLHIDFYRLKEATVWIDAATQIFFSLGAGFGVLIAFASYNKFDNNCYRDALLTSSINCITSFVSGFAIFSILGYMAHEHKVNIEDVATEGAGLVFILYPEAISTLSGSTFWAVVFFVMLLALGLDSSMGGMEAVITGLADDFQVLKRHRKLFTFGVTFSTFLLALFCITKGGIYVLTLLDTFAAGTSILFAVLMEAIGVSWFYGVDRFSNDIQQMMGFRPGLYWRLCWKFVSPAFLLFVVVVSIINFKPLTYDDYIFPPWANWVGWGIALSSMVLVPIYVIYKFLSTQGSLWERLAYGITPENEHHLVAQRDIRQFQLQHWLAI
Assay: Inhibition of [3H]noradrenalin reuptake at human NET expressed in LLCPK cells by scintillation proximity assay
Type: cell-based
Conditions: not given
In short: (§5)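 Uptake-SPA on stably transfected LLCPK cells in HEPES buffer, pH 7.4. SERT: 25000 cells/well, 1.5 mg/mL beads, 35 nM [3H]serotonin. NET: 50000 cells/well, 1.5 mg/mL beads, 45 nM [3H]noradrenalin. DAT: 75000 cells/well, 2 mg/mL beads, 75 nM [3H]dopamine. Concentrations are those of the substrate addition. 1 h at room temperature; 4-parameter fit.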
In the case of `COCC[C@H]1[C@]2(C)CNC[C@]12c1ccc(Cl)c(Cl)c1` (relative stereo), the IC50 is reported as 0.398 nM. `Cc1csc(C[C@H]2[C@@H]3CNC[C@@]32c2ccc(Cl)c(Cl)c2)n1` (relative stereo) showed an IC50 of 0.251 nM.

Target: T2, Sodium-dependent dopamine transporter (Homo sapiens, UniProt Q01959)
T2 sequence (Q01959 whole entry): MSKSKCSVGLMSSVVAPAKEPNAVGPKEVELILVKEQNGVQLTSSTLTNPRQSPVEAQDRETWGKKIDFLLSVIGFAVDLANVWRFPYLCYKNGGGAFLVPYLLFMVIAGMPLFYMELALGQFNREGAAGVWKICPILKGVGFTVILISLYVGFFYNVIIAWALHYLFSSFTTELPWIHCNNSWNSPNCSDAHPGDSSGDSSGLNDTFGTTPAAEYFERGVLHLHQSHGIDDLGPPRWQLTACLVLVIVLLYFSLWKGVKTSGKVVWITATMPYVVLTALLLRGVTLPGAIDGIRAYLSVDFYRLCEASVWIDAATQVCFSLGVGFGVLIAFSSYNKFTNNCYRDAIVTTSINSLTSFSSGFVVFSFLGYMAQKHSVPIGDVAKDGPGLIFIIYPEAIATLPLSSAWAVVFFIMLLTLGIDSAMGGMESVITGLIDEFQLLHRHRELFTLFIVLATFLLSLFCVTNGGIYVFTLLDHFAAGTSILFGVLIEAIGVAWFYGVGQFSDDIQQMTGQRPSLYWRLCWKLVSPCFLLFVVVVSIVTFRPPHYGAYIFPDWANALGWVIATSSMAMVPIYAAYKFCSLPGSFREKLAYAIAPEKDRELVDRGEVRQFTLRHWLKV
Assay: Displacement of [3H]WIN-35428 from human recombinant DAT expressed in BacMam virus-transduced cells by scintillation proximity assay
Type: cell-based
Conditions: not given
For `COCC[C@H]1[C@]2(C)CNC[C@]12c1ccc(Cl)c(Cl)c1` (relative stereo), the Ki was 50.1 nM. With `Cc1csc(C[C@H]2[C@@H]3CNC[C@@]32c2ccc(Cl)c(Cl)c2)n1` (relative stereo) the Ki was 20 nM. Work on `FC(F)(F)COC[C@@H]1[C@H]2CNC[C@]21c1ccc(Cl)c(Cl)c1` (stereo in doubt) yielded a Ki of 25.1 nM. Work on `FC(F)(F)COC[C@H]1[C@@H]2CNC[C@@]21c1ccc(Cl)c(Cl)c1` (stereo in doubt) yielded a Ki of 50.1 nM.

Target: T2, Sodium-dependent dopamine transporter
Assay: Inhibition of [3H]dopamine reuptake at human DAT expressed in LLCPK cells by scintillation proximity assay
Type: cell-based
Conditions: not given
In short: as §5
In the case of `COCC[C@H]1[C@]2(C)CNC[C@]12c1ccc(Cl)c(Cl)c1` (relative stereo), the IC50 is reported as 15.8 nM. `Cc1csc(C[C@H]2[C@@H]3CNC[C@@]32c2ccc(Cl)c(Cl)c2)n1` (relative stereo) gave an IC50 of 20 nM.

Tested on: Mus musculus
Assay: Increase in spontaneous locomotor activity in CD1 mouse at 3 mg/kg, po administered 120 mins before test measured for 30 mins
Type: functional, organism-based
Set-up: dose 3 mg/kg
Conditions: not given
In short: as §1
With `CCOC[C@H]1[C@@H]2CNC[C@@]21c1ccc(Cl)c(Cl)c1` the Activity was “inactive”.

Tested on: Mus musculus
Assay: Antidepressant-like activity in CD1 mouse assessed as reduction in immobility time at 10 mg/kg, po administered 120 mins before test by forced swimming test
Type: functional, organism-based
Set-up: dose 10 mg/kg
Conditions: not given
In short: as §2
With `CCOC[C@H]1[C@@H]2CNC[C@@]21c1ccc(Cl)c(Cl)c1` the Activity was “Active”.

Tested on: not listed separately
Assay: Bioavailability in rat
Type: ADME, organism-based
Conditions: in vivo
For `FC(F)(F)COC[C@@H]1[C@H]2CNC[C@]21c1ccc(Cl)c(Cl)c1` (stereo in doubt), the bioavailability was 41%.

Tested on: Rattus norvegicus
Assay: Increase in extracellular norepinephrine level in frontal cortex of free moving CD rat at 1 mg/kg, ip after 3 hrs by microdialysis
Type: functional, organism-based
Set-up: dose 1 mg/kg
Conditions: not given
In short: as §4
In the case of `CCOC[C@H]1[C@@H]2CNC[C@@]21c1ccc(Cl)c(Cl)c1`, the Activity is reported as “Active”.

Tested on: Mus musculus
Assay: Potentiation of 5-hydroxytryptophan-induced stereotpic behavior in po dosed CD1 mouse administered 120 mins before 5HTP challenge measured for 30 mins
Type: functional, organism-based
Conditions: not given
In short: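 CD-1 mice dosed orally 120 min before 5-HTP (100 mg/kg ip). Videotaped for 30 min and scored for hyperlocomotion, hind-limb abduction, flat body posture, head twitches/tremor and body tremor.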
For `CCOC[C@H]1[C@@H]2CNC[C@@]21c1ccc(Cl)c(Cl)c1`, the Activity was “Dose-dependent effect”.

Tested on: Rattus norvegicus
Assay: Increase in extracellular dopamine level in frontal cortex of free moving CD rat at 1 mg/kg, ip after 3 hrs by microdialysis
Type: functional, organism-based
Set-up: dose 1 mg/kg
Conditions: not given
In short: as §4
In the case of `CCOC[C@H]1[C@@H]2CNC[C@@]21c1ccc(Cl)c(Cl)c1`, the Activity is reported as “Active”.

Target: T3, Sodium-dependent serotonin transporter (Homo sapiens, UniProt P31645)
T3 sequence (P31645 whole entry): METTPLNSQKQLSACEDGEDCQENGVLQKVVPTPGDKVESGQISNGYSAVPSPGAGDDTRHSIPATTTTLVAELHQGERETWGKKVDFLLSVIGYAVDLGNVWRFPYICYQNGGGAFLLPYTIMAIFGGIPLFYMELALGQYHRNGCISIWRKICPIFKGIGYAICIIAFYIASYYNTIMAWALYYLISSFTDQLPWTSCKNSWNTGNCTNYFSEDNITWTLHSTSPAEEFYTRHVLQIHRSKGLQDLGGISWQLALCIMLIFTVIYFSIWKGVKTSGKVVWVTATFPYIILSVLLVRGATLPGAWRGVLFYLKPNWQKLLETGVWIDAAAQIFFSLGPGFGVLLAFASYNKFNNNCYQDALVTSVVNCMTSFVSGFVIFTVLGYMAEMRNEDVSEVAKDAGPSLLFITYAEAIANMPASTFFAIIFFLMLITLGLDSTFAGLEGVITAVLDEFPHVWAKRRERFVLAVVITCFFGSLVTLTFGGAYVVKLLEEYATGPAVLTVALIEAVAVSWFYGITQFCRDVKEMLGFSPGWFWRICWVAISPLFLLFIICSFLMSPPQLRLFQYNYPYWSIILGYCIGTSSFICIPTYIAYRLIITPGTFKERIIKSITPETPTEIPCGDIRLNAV
Assay: Inhibition of [3H]serotonin reuptake at human SERT expressed in LLCPK cells by scintillation proximity assay
Type: cell-based
Conditions: not given
In short: as §5
In the case of `COCC[C@H]1[C@]2(C)CNC[C@]12c1ccc(Cl)c(Cl)c1` (relative stereo), the IC50 is reported as 1.58 nM. In the case of `Cc1csc(C[C@H]2[C@@H]3CNC[C@@]32c2ccc(Cl)c(Cl)c2)n1` (relative stereo), the IC50 is reported as 1 nM.

Tested on: not listed separately
Assay: Blood clearance in rat
Type: ADME, organism-based
Conditions: not given
`FC(F)(F)COC[C@@H]1[C@H]2CNC[C@]21c1ccc(Cl)c(Cl)c1` (stereo in doubt) gave a clearance of 42 mL/min/kg.

Target: T1, Sodium-dependent noradrenaline transporter
Assay: Displacement of [3H]nisoxetine from human recombinant NET expressed in BacMam virus-transduced cells by scintillation proximity assay
Type: cell-based
Conditions: not given
In short: (§6)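 BacMam-transduced membranes in SPA format. SERT: 1 mg/mL beads, 6 μg/mL membranes, 3 nM [3H]citalopram. NET: 2 mg/mL beads, 40 μg/mL membranes, 10 nM [3H]nisoxetine. Incubated overnight at room temperature; pKi from pIC50 by Cheng-Prusoff.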
`COCC[C@H]1[C@]2(C)CNC[C@]12c1ccc(Cl)c(Cl)c1` (relative stereo) showed a Ki of 1 nM. With `Cc1csc(C[C@H]2[C@@H]3CNC[C@@]32c2ccc(Cl)c(Cl)c2)n1` (relative stereo) the Ki was 0.126 nM. `FC(F)(F)COC[C@@H]1[C@H]2CNC[C@]21c1ccc(Cl)c(Cl)c1` (stereo in doubt) gave a Ki of 1.58 nM. In the case of `FC(F)(F)COC[C@H]1[C@@H]2CNC[C@@]21c1ccc(Cl)c(Cl)c1` (stereo in doubt), the Ki is reported as 3.98 nM.

Target: T3, Sodium-dependent serotonin transporter
Assay: Displacement of [3H]citalopram from human recombinant SERT expressed in BacMam virus-transduced cells by scintillation proximity assay
Type: cell-based
Conditions: not given
In short: as §6
Compound `COCC[C@H]1[C@]2(C)CNC[C@]12c1ccc(Cl)c(Cl)c1` (relative stereo) has a Ki of 0.251 nM. Compound `Cc1csc(C[C@H]2[C@@H]3CNC[C@@]32c2ccc(Cl)c(Cl)c2)n1` (relative stereo) has a Ki of 0.0794 nM. Work on `FC(F)(F)COC[C@@H]1[C@H]2CNC[C@]21c1ccc(Cl)c(Cl)c1` (stereo in doubt) yielded a Ki of 0.631 nM. Work on `FC(F)(F)COC[C@H]1[C@@H]2CNC[C@@]21c1ccc(Cl)c(Cl)c1` (stereo in doubt) yielded a Ki of 1.26 nM.

Tested on: not listed separately
Assay: Fraction unbound in rat brain
Type: ADME, tissue-based
Conditions: brain
For `FC(F)(F)COC[C@@H]1[C@H]2CNC[C@]21c1ccc(Cl)c(Cl)c1` (stereo in doubt), the fraction unbound was 0.006. Work on `FC(F)(F)COC[C@H]1[C@@H]2CNC[C@@]21c1ccc(Cl)c(Cl)c1` (stereo in doubt) yielded a fraction unbound of 0.006.

Tested on: Mus musculus
Assay: Potentiation of 5-hydroxytryptophan-induced stereotpic behavior in CD1 mouse at 10 mg/kg, po administered 120 mins before 5HTP challenge measured for 30 mins
Type: functional, organism-based
Set-up: dose 10 mg/kg
Conditions: not given
In short: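 Naive male CD-1 mice (25-30 g) were dosed orally 120 min before an ip injection of 5-HTP (100 mg/kg). Each mouse was then placed alone in a perspex box and videotaped. For the next 30 min, observers scored aimless hyperlocomotor activity, hind-limb abduction, flat body posture, head twitches/tremor and body tremor.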
With `CN(C)CCCC1(c2ccc(F)cc2)OCc2cc(C#N)ccc21` (stereo unspecified) the Activity was “Active”.

Tested on: Rattus norvegicus
Assay: Increase in extracellular serotonin level in frontal cortex of free moving CD rat at 1 mg/kg, ip after 3 hrs by microdialysis
Type: functional, organism-based
Set-up: dose 1 mg/kg
Conditions: not given
In short: as §4
In the case of `CCOC[C@H]1[C@@H]2CNC[C@@]21c1ccc(Cl)c(Cl)c1`, the Activity is reported as “Active”.
